In ChEMBL document CHEMBL1157023, “Synthesis and antimicrobial activities of some new thiazole and pyrazole derivatives based on 4,5,6,7-tetrahydrobenzothiophene moiety” (2010) one finds zone of inhibition data, which are given here for 14 compounds.

Holding throughout (assay type): functional
Assay [1] deals with Bacillus thuringiensis. Put plainly: Antibacterial activity against Bacillus thuringiensis at 2 mg/ml after 24 hrs by agar diffusion assay. The note with it: read-out: DIZ. In a few lines: (§1)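 Bacterial strain grown on nutrient agar with test compound in DMSO, DMSO-only control plate for each organism, ampicillin 2 mg/ml as reference. Plates incubated 24 h in three replicate plates per compound. Activity read as inhibition zone diameter.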

The subject of assay [2] is Klebsiella pneumoniae. The assay can be described thus: Antimicrobial activity against Klebsiella pneumoniae at 2 mg/ml after 24 hrs by agar diffusion assay. The following applies: read-out: DIZ. A digest of the protocol:
as §1

The subject of assay [3] is Fusarium oxysporum. The assay can be described thus: Antifungal activity against Fusarium oxysporum at 2 mg/ml after 7 days by agar diffusion assay. The note with it: 168 h, read-out: DIZ. A digest of the protocol:
(§2)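 Fungus grown on potato dextrose agar with test compound in DMSO, DMSO-only control plate for each organism. Plates incubated seven days in three replicate plates per compound. Activity read as inhibition zone diameter.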

For assay [4], the system named is Botrytis fabae. The assay can be described thus: Antifungal activity against Botrytis fabae at 2 mg/ml after 7 days by agar diffusion assay. The following applies: 168 h, read-out: DIZ. A digest of the protocol:
as §2
(In general: A growth-free zone around the sample is the usual read-out of agar diffusion tests.)

In the case of `Cc1ccc(C)n1-c1[nH]nc(Nc2ccccc2)c1C(=O)Nc1sc2c(c1C(N)=O)CCCC2`, the zone of inhibition at 2000 µg/mL in assay [1] was 18 mm; in assay [2] it was 22 mm; in assay [3], 14 mm; in assay [4], 18 mm.

`Cc1cc(C)n2nc(Nc3ccccc3)c(C(=O)Nc3sc4c(c3C(N)=O)CCCC4)c2n1`: the zone of inhibition at 2000 µg/mL in assay [1] was 15 mm; in assay [2] it was 17 mm; in assay [3], 13 mm; in assay [4] it was 15 mm.

Take `Cc1cc(C)c2c(n1)nn1c(N)c(C(=O)Nc3sc4c(c3C(N)=O)CCCC4)nnc21`: the zone of inhibition at 2000 µg/mL is 16 mm in assay [1], 18 mm in assay [2], 13 mm in assay [3] and 13 mm in assay [4].

As for `NC(=O)c1c(NC(=O)c2cn[nH]c2N)sc2c1CCCC2`, the zone of inhibition at 2000 µg/mL came to 17 mm in assay [1], 20 mm in assay [2], 12 mm in assay [3] and 16 mm in assay [4].

On to `CC1(C)S[C@@H]2[C@H](NC(=O)[C@H](N)c3ccccc3)C(=O)N2[C@H]1C(=O)O` [AMPICILLIN], for which the zone of inhibition at 2000 µg/mL in assay [1] was 17 mm; in assay [2] it was 20 mm; in assay [3] it was 17 mm; in assay [4], 15 mm.

As to `COc1ccc(/C=c2\c(=O)s/c(=C(\C#N)C(=O)Nc3sc4c(c3C(N)=O)CCCC4)n2-c2ccccc2)cc1`, the zone of inhibition at 2000 µg/mL in assay [1] turned out to be 20 mm; in assay [2], 23 mm; in assay [3], 15 mm; in assay [4] it was 13 mm.

With `N#Cc1nnc2c(C(=O)Nc3sc4c(c3C(N)=O)CCCC4)c(Nc3ccccc3)nn2c1N`, the zone of inhibition at 2000 µg/mL in assay [1] was 16 mm; in assay [2], 18 mm; in assay [4] it was 16 mm.

As for `N#C/C(C(=O)Nc1sc2c(c1C(N)=O)CCCC2)=C1\SC(=O)CN1c1ccccc1`, the zone of inhibition at 2000 µg/mL in assay [1] stood at 21 mm; in assay [2], 19 mm; in assay [3], 16 mm; in assay [4] it was 12 mm.

In the case of `Cc1nn(-c2ccccc2)c2c1cnc1c(C(=O)Nc3sc4c(c3C(N)=O)CCCC4)c(Nc3ccccc3)nn12`, the zone of inhibition at 2000 µg/mL in assay [1] was 16 mm; in assay [2], 18 mm; in assay [3] it was 14 mm; in assay [4] it was 16 mm.

For the compound `NC(=O)c1c(NC(=O)c2c(Nc3ccccc3)nn3c4c(cnc23)CCc2ccccc2-4)sc2c1CCCC2`, the zone of inhibition at 2000 µg/mL in assay [1] turned out to be 15 mm; in assay [2], 17 mm; in assay [3], 17 mm.

Turning to `NC(=O)c1c(NC(=O)c2c(Nc3ccccc3)nn3c(-c4ccccc4)ccnc23)sc2c1CCCC2`, the zone of inhibition at 2000 µg/mL in assay [1] was 15 mm; in assay [2], 19 mm; in assay [3], 19 mm; in assay [4], 15 mm.

With `NC(=O)c1c(NC(=O)c2c(Nc3ccccc3)n[nH]c2N)sc2c1CCCC2`, the zone of inhibition at 2000 µg/mL in assay [1] came out at 24 mm; in assay [2], 22 mm; in assay [3] it was 14 mm.

As for `Cc1ccc(N/N=C2/C(=O)S/C(=C(\C#N)C(=O)Nc3sc4c(c3C(N)=O)CCCC4)N2c2ccccc2)cc1`, the zone of inhibition at 2000 µg/mL in assay [1] worked out at 22 mm; in assay [2], 19 mm; in assay [3], 16 mm; in assay [4], 18 mm.

Turning to `CC(=O)c1nnc2c(C(=O)Nc3sc4c(c3C(N)=O)CCCC4)c(Nc3ccccc3)nn2c1C`, the values for the zone of inhibition at 2000 µg/mL in assay [2] and in assay [4] were 12 mm and 18 mm, respectively.
